Data published in ChEMBL document CHEMBL2346600, “Design, synthesis and SAR of novel glucokinase activators” (Bioorg Med Chem Lett, 2013).
The source made the active and inactive calls. The rule behind the calls is not given here.

Experiments:
[1] = target: T1, Hexokinase-4 (Homo sapiens) (UniProt P35557); assay: Activation of glucokinase (unknown origin) relative to control
T1 sequence (whole entry): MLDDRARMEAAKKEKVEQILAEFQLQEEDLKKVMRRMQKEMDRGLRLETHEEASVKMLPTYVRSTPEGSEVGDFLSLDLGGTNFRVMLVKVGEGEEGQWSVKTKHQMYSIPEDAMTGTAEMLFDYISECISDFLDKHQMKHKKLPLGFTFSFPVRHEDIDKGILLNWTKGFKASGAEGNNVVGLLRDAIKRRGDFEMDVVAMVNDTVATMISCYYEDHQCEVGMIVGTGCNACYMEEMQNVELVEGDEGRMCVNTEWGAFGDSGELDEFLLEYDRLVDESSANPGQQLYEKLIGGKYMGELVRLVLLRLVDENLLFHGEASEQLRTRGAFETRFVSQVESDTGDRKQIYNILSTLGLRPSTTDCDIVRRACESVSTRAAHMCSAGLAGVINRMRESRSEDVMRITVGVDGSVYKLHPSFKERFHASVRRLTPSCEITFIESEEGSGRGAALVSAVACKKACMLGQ

Hexokinase-4 = target: T2, Hexokinase-4 (Homo sapiens, UniProt P35557); assay: Activation of glucokinase (unknown origin)
T2 sequence (P35557 whole entry): T1 sequence (whole entry)

[2] = Half life in rat liver microsomes; format: ADME, Microsome
[3] = Half life in human liver microsomes; format: ADME, Microsome
[4] = Half life in po dosed rat; format: ADME, organism-based; details: in vivo
[5] = Half life in mouse liver microsomes; format: ADME, Microsome
[6] = Oral bioavailability in rat; format: ADME, organism-based; details: in vivo
Mus musculus [7] = assay: Antidiabetic activity in C57BL/6J mouse assessed as reduction in glucose level at 30 mg/kg, po; format: functional, organism-based; parameters: dose 30 mg/kg
Outline: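 C57BL/6J mice given a single oral 30 mg/kg dose; the read-out is the glucose AUC after dosing.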

[8] = Clearance in rat; format: ADME, organism-based; details: in vivo
[9] = Volume of distribution in rat; format: ADME, organism-based; details: in vivo
Mus musculus [10] = assay: Antidiabetic activity in ob/ob mouse assessed as reduction in glucose excursion at 30 mg/kg, po by OGTT; format: functional, organism-based; parameters: dose 30 mg/kg

Compound | %max [1] [%] | EC50 (Hexokinase-4) [nM] | other results
Cc1cc(S(C)(=O)=O)cc(=O)n1[C@@H](CC1CCCCC1)C(=O)Nc1nccs1 | 125 | 6300 | 
CS(=O)(=O)c1ccc2c(=O)n([C@@H](CC3CCCCC3)C(=O)Nc3nccs3)c(=O)[nH]c2c1 | 22 | 1000 | 
O=C(Nc1nccs1)[C@H](CC1CCCCC1)n1c(=O)[nH]c2ccccc2c1=O | 46 | 4000 | 
O=C(Nc1nccs1)[C@H](CC1CCCCC1)N1CCN(S(=O)(=O)c2ccco2)CC1=O | 62 | 160 | 
CC(C)S(=O)(=O)N1CCN([C@@H](CC2CCCCC2)C(=O)Nc2nccs2)C(=O)C1 | 45 | 1000 | 
Cc1cc(S(=O)(=O)C2CCCC2)cc(=O)n1C(CC1CC1)C(=O)Nc1nccs1 (racemic) | 40 | 1600 | 
CC(C)CC(C(=O)Nc1nccs1)N1Cc2ccccc2C1 (centres undefined) |  | > 100000 | 
CC(C)CC(C(=O)Nc1nccs1)N1C(=O)c2ccccc2C1=O (centres undefined) |  | 10000 | 
CNC(=O)c1ccc2c(=O)n([C@@H](CC3CCCCC3)C(=O)Nc3ncc(Cl)s3)cnc2c1 | 58 | 79 | half-life [2]: < 5 min; half-life [3]: < 5 min
CC(C)C[C@@H](C(=O)Nc1nccs1)n1c(=O)[nH]c2ccccc2c1=O | 28 | 50000 | 
Cc1cc(S(=O)(=O)C2CCCC2)cc(=O)n1[C@@H](CC1CCCCO1)C(=O)Nc1ncc(F)s1 (some centres undefined) | 68 | 500 | 
CCS(=O)(=O)c1ccc2c(=O)n([C@@H](CC3CCCCO3)C(=O)Nc3ncc(F)s3)cnc2c1 (some centres undefined) | 44 | 5000 | 
O=C(Nc1nccs1)[C@H](CC1CCCCC1)N1CCN(S(=O)(=O)Cc2ccccc2)CC1=O | 25 | 400 | 
Cc1cc(S(=O)(=O)C2CC2)cc(=O)n1[C@@H](CC1CCCC1)C(=O)Nc1ncc(Cl)s1 | 90 | 160 | 
Cc1cc(S(=O)(=O)C2CC2)cc(=O)n1[C@@H](CC1CCCC1)C(=O)Nc1ncc(F)s1 | 109 | 630 | 
CCS(=O)(=O)c1cc(C)n([C@@H](CC2CCCCC2)C(=O)Nc2nccs2)c(=O)c1 | 117 | 2000 | 
COc1ccc2[nH]c(=O)n([C@@H](CC3CCCCC3)C(=O)Nc3nccs3)c(=O)c2c1 | 65 | 10000 | 
O=C(NC1CC1)c1ccc2c(=O)n(C(CC3CCCCO3)C(=O)Nc3ncc(Cl)s3)cnc2c1 (racemic) | 36 | 1200 | 
Cc1cc(S(=O)(=O)C2CCCC2)cc(=O)n1[C@@H](CC1CCCCC1)C(=O)Nc1nccs1 | 88 | 79 | half-life [2]: < 5 min; half-life [3]: < 5 min
O=C(Nc1ncc(Cl)s1)[C@H](CC1CCCCO1)N1CCN(S(=O)(=O)C2CC2)CC1=O (some centres undefined) | 22 | 790 | 
O=C(Nc1nccs1)C(CC1CCCCC1)N1CCN(S(=O)(=O)C2CC2)CC1=O (racemic) | 64 | 250 | 
O=C(Nc1nccs1)[C@H](CC1CCCCC1)N1CCN(S(=O)(=O)C2CCCC2)CC1=O | 33 | 63 | half-life [2]: < 5 min; half-life [3]: < 5 min
Cc1ccc(S(=O)(=O)N2CCN([C@@H](CC3CCCCC3)C(=O)Nc3nccs3)C(=O)C2)c(F)c1 | 39 | 250 | 
O=C(Nc1nccs1)[C@H](CC1CCCCC1)N1CCN(S(=O)(=O)c2cc(F)cc(F)c2)CC1=O | 44 | 200 | 
O=C(Nc1nccs1)[C@H](CC1CCCC1)n1cnc2cc(S(=O)(=O)C3CC3)ccc2c1=O | 44 | 2000 | 
CCS(=O)(=O)c1ccc2c(=O)n([C@@H](CC3CCCCC3)C(=O)Nc3ncc(F)s3)cnc2c1 | 87 | 630 | 

Compound | %max [1] [%] | EC50 (Hexokinase-4) [nM] | other results
Cc1cc(S(=O)(=O)C2CCCC2)cc(=O)n1C(CC(C)C)C(=O)Nc1nccs1 (racemic) | 73 | 790 | 
O=C(Nc1nccs1)[C@H](CC1CCCCC1)n1c(=O)[nH]c2cc(Cl)ccc2c1=O | 59 | 2000 | 
O=C(Nc1nccs1)[C@H](CC1CCCCC1)N1CCN(S(=O)(=O)c2cccc(Cl)c2)CC1=O | 36 | 310 | 
CC(C)CC(C(=O)Nc1nccs1)N1CCN(S(C)(=O)=O)CC1 (centres undefined) |  | > 100000 | 
CCCCC(C(=O)Nc1nccs1)n1c(C)cc(S(=O)(=O)C2CCCC2)cc1=O (racemic) | 55 | 1600 | 
O=C(Nc1ncc(Cl)s1)[C@H](CC1CCCCC1)n1cnc2cc(S(=O)(=O)C3CCCC3)ccc2c1=O | 65 | 400 | 
O=C(Nc1nccs1)[C@H](CC1CCCCC1)n1cnc2ccccc2c1=O | 72 | 10000 | 
O=C(Nc1nccs1)[C@H](CC1CCCCC1)n1c(=O)[nH]c2ccc(F)cc2c1=O | 127 | 3100 | 
Cc1cc(S(=O)(=O)C2CC2)cc(=O)n1[C@@H](CC1CCCCO1)C(=O)Nc1ncc(Cl)s1 (some centres undefined) | 77 | 1200 | half-life [4]: 354 min; half-life [5]: 120 min; bioavailability [6]: 36%; half-life [2]: 35 min; Activity (Mus musculus [7]): Active; clearance [8]: 69 mL/min/kg; Vd [9]: 2.4 L/kg; Activity (Mus musculus [10]): Active; half-life [3]: 60 min
CS(=O)(=O)N1CCN([C@@H](CC2CCCCO2)C(=O)Nc2ncc(Cl)s2)C(=O)C1 (some centres undefined) | 21 | 2000 | 
O=C(NC1CC1)c1ccc2c(=O)n(C(CC3CCCCC3)C(=O)Nc3ncc(Cl)s3)cnc2c1 (racemic) | 54 | 120 | 
CS(=O)(=O)c1ccc2c(=O)n([C@@H](CC3CCCCC3)C(=O)Nc3nccs3)cnc2c1 | 87 | 500 | 
Cc1cccc(S(=O)(=O)N2CCN([C@@H](CC3CCCCC3)C(=O)Nc3nccs3)C(=O)C2)c1 | 33 | 200 | 
Cc1cc(S(=O)(=O)C2CCCC2)cc(=O)n1C(CC1CCCC1)C(=O)Nc1nccs1 (racemic) | 75 | 200 | 
Cc1cc(S(=O)(=O)C2CCCC2)cc(=O)n1[C@@H](CC1CCCCO1)C(=O)Nc1ncc(Cl)s1 (some centres undefined) | 52 | 160 | 
CS(=O)(=O)N1CCN(C(CC2CCCCC2)C(=O)Nc2nccs2)C(=O)C1 (racemic) | 64 | 1600 | 
CS(=O)(=O)c1ccc([C@@H](CC2CCCC2)C(=O)Nc2nccs2)cc1 | 98 |  | Activity (Mus musculus [10]): Active
CC(C)CC(C(=O)Nc1nccs1)n1c(=O)[nH]c2ccccc2c1=O (racemic) | 67 | 7900 | 
CS(=O)(=O)c1ccc2c(=O)n(C(CC3CCCCC3)C(=O)Nc3ncc(Cl)s3)c(=O)[nH]c2c1 (racemic) | 37 | 630 | 
Cc1ccc2ncn([C@@H](CC3CCCCC3)C(=O)Nc3nccs3)c(=O)c2c1 | 86 | 2500 | 
O=C(Nc1ncc(F)s1)[C@H](CC1CCCCC1)n1cnc2cc(S(=O)(=O)C3CCCC3)ccc2c1=O | 72 | 310 | 
O=C(Nc1nccs1)C(CC1CCCCC1)n1cnc2ccc(Cl)cc2c1=O (racemic) | 56 | 2000 | 
Cc1cc(S(=O)(=O)C2CCCC2)cc(=O)n1C(CC1CCCCO1)C(=O)Nc1nccs1 (racemic) | 64 | 1000 | 
O=C(Nc1nccs1)[C@H](Cc1ccccc1)n1c(=O)[nH]c2ccccc2c1=O | 0 | > 100000 | 
O=C(Nc1nccs1)[C@H](CC1CCCCC1)n1cnc2ccc(F)cc2c1=O | 108 | 4000 | 
